Bioassay records: PubChem, several laboratories
A selection: hits, their analogues and other compounds. The true share with any hit is near 3.1%.
pPAFAH FP inh: inhibitors of human plasma PAF acetylhydrolase (pPAFAH); 330,000 tested, 1.5% active; AID 463082; recombinant pPAFAH, FP-rhodamine probe fluorescence polarization; inhibition, % at 3.39 µM;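 active = inhibition above the mean inhibition across the screen plus 3 SD, cut at about 25% in these data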;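 note: inhibitors block binding of the rhodamine activity-based probe so polarization drops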
Target sequence (Q13093 whole entry, looked up): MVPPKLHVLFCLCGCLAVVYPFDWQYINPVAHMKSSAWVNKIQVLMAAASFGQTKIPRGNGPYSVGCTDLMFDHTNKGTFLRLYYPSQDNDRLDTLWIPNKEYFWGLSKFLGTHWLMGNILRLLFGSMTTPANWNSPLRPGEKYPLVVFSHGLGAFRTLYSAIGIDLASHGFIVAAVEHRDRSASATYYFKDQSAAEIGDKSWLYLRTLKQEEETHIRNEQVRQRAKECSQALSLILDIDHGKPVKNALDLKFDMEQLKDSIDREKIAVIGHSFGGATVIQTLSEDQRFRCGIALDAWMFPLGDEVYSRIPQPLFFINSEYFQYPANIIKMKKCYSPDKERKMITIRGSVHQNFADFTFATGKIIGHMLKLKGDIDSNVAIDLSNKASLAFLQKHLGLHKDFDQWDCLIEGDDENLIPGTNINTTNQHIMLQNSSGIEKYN
PAFAH2 inh: inhibitors of human PAFAH2. inhibition, % at 3.39 µM. 340,000 tested, 0.99% active. recombinant PAFAH2, FP-rhodamine activity probe, fluorescence polarization;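 active = inhibition above the mean over all tested compounds plus 3 SD, cut at about 30% in these data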;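 note: inhibitors block probe labeling of enzyme so polarization drops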
Apaf-1 inh: inhibitors of human Apaf-1 apoptosome; O14727; reconstituted apoptosome caspase-3 activity, DEVD-Rh110 fluorescence; inhibition, % at 20 µM; 330,000 tested, 0.71% active; active = inhibition of at least 40% at 20 µM
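Material: biochemical Apaf-1 apoptosome reconstitution. Medium: Hepes buffer, pH 7.5. Also added: cytochrome c activation, bis-DEVD rhodamine 110 substrate. Timing: 30 min compound preincubation, 50 min activation, room temperature. Measured by: rhodamine 110 fluorescence at Ex 480/Em 540 nm.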
PAFAH1B3 inh: PAFAH1B3 (human) inhibition. Q15102. AID 492972. inhibition, % at 3.39 µM. 340,000 tested, 0.28% active. recombinant PAFAH1B3, FP-rhodamine probe, fluorescence polarization;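 active = inhibition above the screen-wide average of all tested compounds plus 3 SD, cut at about 25% in these data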
PAFAH1B2 inh: PAFAH1B2 (human) inhibition; recombinant PAFAH1B2, FP-rhodamine activity probe, fluorescence polarization; 340,000 tested, 1.2% active; P68402; inhibition, % at 3.39 µM; AID 492953;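 active = inhibition above the mean of all tested compounds plus 3 SD, cut at about 24% in these data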
A number is an active result; n = inactive; x = no result given.

SMILES	pPAFAH FP inh	PAFAH2 inh	Apaf-1 inh	PAFAH1B3 inh	PAFAH1B2 inh
CC(Sc1nnc(Cc2ccccc2)o1)C(=O)Nc1ccccc1[N+](=O)[O-] (configuration not stated)	n	n	n	n	n
COc1ccc(/C=C2\CCc3ccccc3C2=O)cc1O	n	n	n	n	n
CCOC(=O)c1sc(NC(=O)CSc2nnc(C)s2)c(C(=O)OCC)c1C	n	n	n	n	n
NS(=O)(=O)c1ccc(N/N=C/c2ccccc2C(=O)O)c([N+](=O)[O-])c1	n	n	n	n	n
CCOC(=O)C(Cc1ccc(NC(C)=O)cc1)N1C(=O)c2ccccc2C1=O (configuration not stated)	n	n	n	n	n
COc1cccc(-c2nc(-c3ccccc3)c(-c3ccccc3)[nH]2)c1OCC(=O)O	x	n	n	n	24
O=C(CNCc1ccc(F)cc1)Nc1cc(S(=O)(=O)N2CCOCC2)ccc1Cl	n	n	n	n	n
Cc1c(C)c(C)c(C(=O)c2ccc(NC(=O)c3ccccc3C(=O)O)cc2)c(C)c1C	n	167	n	141	109
CCCOc1ccc(C(CC(=O)O)NC(=O)C(c2ccccc2)c2ccccc2)cc1 (configuration not stated)	n	n	n	n	26
O=S(=O)(c1cccc(COc2c(Cl)cccc2Cl)c1)N1CCOCC1	n	n	n	n	n
Cc1c(C(=O)OCC(=O)NCc2ccc3c(c2)OCO3)cccc1[N+](=O)[O-]	n	n	n	n	n
CCOc1ccc2nc(NC(=O)CSc3nc(-c4ccccc4)c(C#N)c(=O)[nH]3)sc2c1	x	n	n	n	82
Cc1cc(C(=O)N/N=C2\CCCC(=O)C2)c(C)n1-c1ccccc1	28	n	n	n	n
O=C(NNC(=O)c1ccccc1O)c1cc2ccccc2o1	26	n	n	n	n
O=C(OCc1ccc(Cl)c(Cl)c1)c1ccc[nH]1	n	46.6	n	n	n
CCCCNc1c(-c2ccc(OC)c(SC3CCCCC3)c2)nc2cc(C)ccn12	n	n	n	n	n
Cc1ccc(NC(=O)C(C)SCC(=O)Nc2ccc(F)cc2)cc1S(=O)(=O)N1CCOCC1 (configuration not stated)	n	n	n	n	n
CCc1ccc2nc(N(CCCN(C)C)C(=O)c3ccc(S(=O)(=O)N(C)C4CCCCC4)cc3)sc2c1	n	n	54	n	n
COc1ccc(NC(=O)COC(=O)Cc2ccc(Br)cc2)cc1	29.1	n	n	n	n
Cc1cccc(-c2nnc(-c3cccc4ccccc34)o2)c1	x	n	x	n	n
COc1ccc(-c2csc(Nc3ccc(S(=O)(=O)Nc4cc(C)on4)cc3)n2)cc1	26.9	n	n	n	n
Cc1ccc(/C=C(\C#N)C(=O)NC(C)c2ccccc2)o1 (configuration not stated)	n	n	n	n	n
Cc1ccc(C(=O)NCC(=O)N2CCC(Cc3ccccc3)CC2)cc1	n	n	n	n	n
COc1ccc2ccc(O)c(CN(C)CC(=O)Nc3ccccc3C(F)(F)F)c2c1	n	n	n	n	n
O=C(C[C@H]1C/C=C\CC[C@H](Cc2ccc(F)cc2)C(=O)OC[C@H]2CCCN2C1=O)N[C@@H](CO)Cc1ccccc1	27	n	n	n	n
SMILES	pPAFAH FP inh	PAFAH2 inh	Apaf-1 inh	PAFAH1B3 inh	PAFAH1B2 inh
COC(=O)C1Sc2[nH]c(=O)sc2C(c2ccc(Cl)cc2)C1C(=O)OC (configuration not stated)	n	n	n	n	n
COc1ccc(N(Cc2cc(=O)[nH]c3ccccc23)C(=O)CCl)cc1	n	n	n	n	n
C=CCOc1ccc(/C=N/NC(=O)c2c(C)nc3ccc(Cl)cn23)cc1	n	n	n	n	n
CC1(C)NC(=O)N(CC(=O)OCC(=O)c2ccc(Br)s2)C1=O	n	n	n	n	n
COc1cc(C(=O)ON=C2C(C)=CC(=O)C=C2C)cc(OC)c1OC	n	83	n	n	n
CC(C)CN1C=C2C(=O)C(C)(OC(=O)CCc3ccccc3)C(=O)C=C2C=C1c1ccc(C#N)cc1 (configuration not stated)	n	n	n	n	n
COc1ccc(/C=N/NC(=O)c2ccccc2O)cc1Cn1cc([N+](=O)[O-])cn1	n	n	n	n	n
Cc1ccc(NC(=S)Nc2cccc3ccccc23)cc1F	n	n	88.9	n	n
CCOC(=O)c1c(N)sc(-c2ccccc2)c1C	34.3	n	n	n	n
O=Cc1cc(N=Nc2ccccc2Cl)ccc1O	28	n	n	n	n
CS(=O)(=O)N(CC(=O)NCCSCc1ccccc1)c1ccccc1	n	n	n	n	n
Cc1ccccc1OCC(=O)NNC(=O)C1CC(=O)N(c2ccc3c(c2)OCCO3)C1 (configuration not stated)	n	n	n	n	n
CCOc1ccc2oc(C(=O)OCC(=O)NC3CCCCC3)c(C)c2c1	25.8	61.4	n	n	n
Nc1nc(-c2cccc(Br)c2)cs1	n	n	n	n	n
O=[N+]([O-])c1cccc(-c2cn(-c3ccccc3)c(=S)[nH]2)c1	n	n	n	n	n
O=c1c2ccccc2[nH]c2ccc(O)cc12	29	n	n	n	n
CC(C(=O)O)N1C(=O)C2C3c4ccccc4C(c4ccccc43)[C@@H]2C1=O (some centres not stated)	n	n	n	n	n
COc1ccc(C(C)=O)cc1COC(=O)CCNS(=O)(=O)c1ccc(C(C)=O)cc1	n	n	n	n	n
CN(CC(=O)Nc1ccc(C#N)cc1)Cc1ccc(Cl)cc1	n	n	n	n	31
COc1cc(C(Nc2ccc(S(=O)(=O)N3CCC(C)CC3)cc2)C(=O)NCC2CCCO2)cc(OC)c1OC (configuration not stated)	n	n	n	n	25.3
Nc1nc(-c2ccc(Br)cc2)cs1	n	n	n	n	83
Cc1onc(-c2ccccc2)c1C(=O)Nc1sc2c(c1C#N)CCC2	27	n	n	n	n
COc1ccccc1NC(=O)c1cnc(SCC(=O)NCCc2ccccc2)n(C)c1=O	n	n	n	n	n
O=C(NCCCO)C(=O)NCCc1ccc(Cl)cc1	n	n	n	n	27.9
Cc1cc(Cl)ccc1OCC(=O)Nc1ccccc1NS(=O)(=O)c1cccs1	33.1	n	n	n	n
CC(NC(=O)c1cccc(S(=O)(=O)N2CCCCCC2)c1)c1ccccc1 (configuration not stated)	n	n	n	n	24.6
O=Cc1cccc(OC(=O)/C=C/c2ccco2)c1	30	n	n	n	n
O=C1CCC(C(=O)N2CCCO2)CN1Cc1cccc(C(F)(F)F)c1 (configuration not stated)	x	n	n	n	n
CCOc1ccc(NC(=O)Cc2ccc(S(=O)(=O)N3CCCCC3)cc2)cc1OCC	n	n	n	n	n
